Active and inactive are the calls of the source. No cut-off for these calls is given here.
Experiments:
Rattus norvegicus [1] = experiment: Hepatoprotective activity against high fat/high calorie diet-induced non-alcoholic fatty liver disease in Wistar rat assessed as serum leptin levels at 50 mg/kg, po qd for 4 weeks (reference value: 7.59 +/- 2.36 ng/ml); format: functional
Rattus norvegicus [2] = experiment: Hepatoprotective activity against high fat/high calorie diet-induced non-alcoholic fatty liver disease in Wistar rat assessed as HOMA-IR levels at 50 mg/kg, po qd for 4 weeks (reference value: 15.31 +/- 0.22); format: functional
Rattus norvegicus [3] = experiment: Hepatoprotective activity against high fat/high calorie diet-induced non-alcoholic fatty liver disease in Wistar rat assessed as reduction of fat accumulation in liver cells at 50 mg/kg, po qd for 4 weeks by oil red O and H & E staining; format: functional, organism-based; parameters: dose 50 mg/kg
Summary of the method: (§1)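 Male Wistar rats on a high-fat/high-calorie diet were given compound orally at 50 mg/kg once daily for 4 weeks, suspended in Tween 80 and 5% saline. Liver sections were then stained with Oil Red O and H&E and compared against normal-diet and untreated diet-model rats.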

Rattus norvegicus [4] = experiment: Hepatoprotective activity against high fat/high calorie diet induced NAFLD in Wistar rat assessed as restoration of liver cells at 50 mg/kg, po qd for 4 weeks by oil red O and H & E staining; format: functional, organism-based; parameters: dose 50 mg/kg; summary of the method: as §1
Rattus norvegicus [5] = experiment: Hepatoprotective activity against high fat/high calorie diet-induced non-alcoholic fatty liver disease in Wistar rat assessed as decrease in liver/body weight ratio at 50 mg/kg, po qd for 4 weeks (reference value: 4.95 %); format: functional; parameters: scale not given: the % may be the effect or the level left
3T3-L1 [6] = experiment: Induction of adipogenesis in mouse 3T3L1 cells assessed as increase of adiponectin level at 10 uM after 8 to 12 days (reference value: 843.78 +/- 20.61 ng/ml); format: functional
3T3-L1 [7] = experiment: Induction of adipogenesis in mouse 3T3L1 cells assessed as decrease of leptin level at 10 uM after 24 hrs (reference value: 3089.21 +/- 33.37 pg/ml); format: functional
Rattus norvegicus [8] = experiment: Toxicity in high fat/high calorie diet-induced non-alcoholic fatty liver disease Wistar rat model assessed as abnormal behavioral at 50 mg/kg, po qd for 4 weeks; format: organism-based; parameters: dose 50 mg/kg, route oral; settings: in vivo, 672 h
Rattus norvegicus [9] = experiment: Toxicity in high fat/high calorie diet-induced non-alcoholic fatty liver disease Wistar rat model assessed as physiological signs of toxicity at 50 mg/kg, po qd for 4 weeks; format: organism-based; parameters: dose 50 mg/kg, route oral; settings: in vivo, 672 h
3T3-L1 [10] = experiment: Induction of adipogenesis in mouse 3T3L1 cells assessed as increase of adiponectin expression at 10 uM after 8 to 12 days relative to control; format: functional
3T3-L1 [11] = experiment: Cytotoxicity against mouse 3T3L1 cells assessed as glucose consumption at 10 uM by MTT assay; format: cell-based; settings: 3t3-l1, 10 µM
Rattus norvegicus [12] = experiment: Hepatoprotective activity against high fat/high calorie diet-induced non-alcoholic fatty liver disease in Wistar rat assessed as decreased body weight at 50 mg/kg, po qd for 4 weeks (reference value: 431 +/- 19.4 g); format: functional
Rattus norvegicus [13] = experiment: Hepatoprotective activity against high fat/high calorie diet-induced non-alcoholic fatty liver disease in Wistar rat assessed as decreased liver weight at 50 mg/kg, po qd for 4 weeks (reference value: 21.4 +/- 3.1 g); format: functional
Rattus norvegicus [14] = experiment: Hepatoprotective activity against high fat/high calorie diet-induced non-alcoholic fatty liver disease in Wistar rat assessed as decreased visceral fat assessed per 100 gram of body weight at 50 mg/kg, po qd for 4 weeks (reference value: 4.95 +/- 0.95 g/100g BW); format: functional
Rattus norvegicus [15] = experiment: Hepatoprotective activity against high fat/high calorie diet-induced non-alcoholic fatty liver disease in Wistar rat assessed as decreased FBS at 50 mg/kg, po qd for 4 weeks by radioimmunoassay (reference value: 9.23 +/- […] mM); format: functional
Rattus norvegicus [16] = experiment: Hepatoprotective activity against high fat/high calorie diet-induced non-alcoholic fatty liver disease in Wistar rat assessed as decreased triglyceride levels at 50 mg/kg, po qd for 4 weeks by radioimmunoassay (reference value: 2.38 +/- 1.20 mM); format: functional
Rattus norvegicus [17] = experiment: Hepatoprotective activity against high fat/high calorie diet-induced non-alcoholic fatty liver disease in Wistar rat assessed as decreased ALT levels at 50 mg/kg, po qd for 4 weeks (reference value: 47.52 +/- 4.98 u/l); format: functional
Rattus norvegicus [18] = experiment: Hepatoprotective activity against high fat/high calorie diet-induced non-alcoholic fatty liver disease in Wistar rat assessed as decreased LDL cholesterol levels at 50 mg/kg, po qd for 4 weeks by radioimmunoassay (reference value: 0.97 +/- 0.31 mM); format: functional
Rattus norvegicus [19] = experiment: Hepatoprotective activity against high fat/high calorie diet-induced non-alcoholic fatty liver disease in Wistar rat assessed as decreased HDL cholesterol levels at 50 mg/kg, po qd for 4 weeks by radioimmunoassay (reference value: 1.20 +/- 0.43 mM); format: functional
Rattus norvegicus [20] = experiment: Hepatoprotective activity against high fat/high calorie diet-induced non-alcoholic fatty liver disease in Wistar rat assessed as insulin at 50 mg/kg, po qd for 4 weeks (reference value: 36.32 +/- 2.97 uU/ml); format: functional
Rattus norvegicus [21] = experiment: Hepatoprotective activity against high fat/high calorie diet-induced non-alcoholic fatty liver disease in Wistar rat assessed as serum adiponectin levels at 50 mg/kg, po qd for 4 weeks (reference value: 10.49 +/- 2.59 ng/ml); format: functional
HepG2 [22] = experiment: Cytotoxicity against human HepG2 cells assessed as glucose consumption at 10 uM by MTT assay; format: cell-based; settings: hepg2, 10 µM
HepG2 [23] = experiment: Cytotoxicity against human HepG2 cells assessed as glucose consumption at 10 uM by MTT assay in presence of insulin; format: cell-based; settings: hepg2, 10 µM
Summary of the method: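 HepG2 cells; glucose consumption measured with insulin co-present at 0.1 µM. Full procedure given in supplementary data (S3).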

SMILES	Activity (3T3-L1 [6]) [ng/mL]	Activity (3T3-L1 [7]) [pg/mL]	Activity (3T3-L1 [10]) [%]	Activity (3T3-L1 [11])	other results
O=C(COc1ccc(C=C2C(=O)NC(=O)NC2=O)cc1)Nc1ccccn1	1639.61	1271.98	180.32	Non-toxic	Activity (Rattus norvegicus [1]): 6 ng/mL; Activity (Rattus norvegicus [2]): 7.03; Activity (Rattus norvegicus [3]): Active; Activity (Rattus norvegicus [4]): Active; Activity (Rattus norvegicus [5]): 4.34%; Activity (Rattus norvegicus [8]): Non-toxic; Activity (Rattus norvegicus [9]): Non-toxic; Activity (Rattus norvegicus [12]): 360.5 g; Activity (Rattus norvegicus [13]): 16 g; Activity (Rattus norvegicus [14]): 3.98 g; Activity (Rattus norvegicus [15]): 4.73 mM; Activity (Rattus norvegicus [16]): 1.02 mM; Activity (Rattus norvegicus [17]): 33.06 U/L; Activity (Rattus norvegicus [18]): 0.18 mM; Activity (Rattus norvegicus [19]): 1.11 mM; Activity (Rattus norvegicus [20]): 33.43 uU/ml; Activity (Rattus norvegicus [21]): 12.53 µg/mL
CN(CCOc1ccc(CC2SC(=O)NC2=O)cc1)c1ccccn1 (stereo not drawn) [ROSIGLITAZONE]	1324.73	1773.67	157.31	–	Activity (HepG2 [22]): 15.58%; Activity (HepG2 [23]): 29.41%
Cc1ccc(NC(=O)COc2ccc(C=C3C(=O)NC(=S)NC3=O)cc2)nc1	1239.44	1514.81	146.94	Non-toxic	–
O=C(COc1ccc(C=C2C(=O)NC(=O)NC2=O)cc1)Nc1ccc(F)c(F)c1	1322.02	1571.98	143.8	Non-toxic	–
O=C(COc1ccc(C=C2C(=O)NC(=O)NC2=O)cc1)Nc1ccccc1	1111.73	1856.32	135.18	Non-toxic	–
